Published values from different studies.
Lines come from different studies, so protocols differ.
Target: Serine/threonine-protein kinase Chk1 (CHEK1, Homo sapiens, UniProt O14757)
Residues used in one study (O14757 1-476): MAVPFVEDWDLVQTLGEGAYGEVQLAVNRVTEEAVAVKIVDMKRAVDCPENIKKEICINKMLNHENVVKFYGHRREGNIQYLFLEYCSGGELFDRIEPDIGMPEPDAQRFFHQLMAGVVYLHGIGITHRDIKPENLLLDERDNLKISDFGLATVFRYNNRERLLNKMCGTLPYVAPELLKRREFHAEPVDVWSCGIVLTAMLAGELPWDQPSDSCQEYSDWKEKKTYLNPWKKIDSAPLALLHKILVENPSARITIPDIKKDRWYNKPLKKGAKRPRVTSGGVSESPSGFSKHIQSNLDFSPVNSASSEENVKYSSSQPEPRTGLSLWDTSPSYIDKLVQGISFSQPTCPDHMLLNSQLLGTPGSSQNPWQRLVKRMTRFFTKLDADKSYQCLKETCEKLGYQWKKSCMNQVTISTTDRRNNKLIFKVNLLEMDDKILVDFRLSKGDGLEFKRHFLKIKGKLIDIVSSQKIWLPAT

| SMILES | assay | setting | remaining binding [%] |
| --- | --- | --- | --- |
| CCc1ccccc1C(=O)Nc1n[nH]c2c(C)c(F)c(C3C(C#N)=C(C)N(C)C(C)=C3C#N)cc12 | cell-free assay, competition with immobilised ligand | 1 µM | 91 |
| O=C(NCCCN1CCOCC1)c1ccc(Nc2nccc(-c3cc4ccccc4s3)n2)cc1 | binding, competition with immobilised ligand | 1 µM | 100 |
| C[C@H]1CCN(c2nccc(-c3cnn4ncccc34)n2)C1 | binding | 1 µM | 76 |
| CNC(=O)c1ccc(Nc2ncc(C(F)(F)F)c(NCc3nccnc3N(C)S(C)(=O)=O)n2)cc1 | cell-free assay, competition with immobilised ligand | 0.1 µM | 100 |
| CN(c1nccc(-c2cnn3ncccc23)n1)C1CC1 | binding | 1 µM | 78 |
| O=C(NCCCN1CCOCC1)c1ccc(Nc2ncc(Cl)c(-c3ccc(Cl)s3)n2)cc1 | binding, competition with immobilised ligand | 1 µM | 57 |
| CC(C)(C)c1ccc(-c2nc(CBr)nn2-c2cccc(O)c2)cc1 | cell-free assay, competition with immobilised ligand | 10 µM | 86 |
| CN(CCCC(F)(F)F)c1nccc(-c2cnn3ncccc23)n1 | binding | 1 µM | 100 |
| COc1cnc(Nc2cccc(S(N)(=O)=O)c2)nc1N1CCN(c2ccccc2)CC1 | binding, competition with immobilised ligand | 1 µM | 100 |
| c1cncc(-c2cccc(Nc3nccc(NC4CCCCC4)n3)c2)c1 | binding, competition with immobilised ligand | 10 µM | 94 |
| CC(=O)N1CCC(c2ccc(C(=O)NC(=N)N)cc2C(F)(F)F)CC1 | cell-free assay, competition with immobilised ligand | 1 µM | 95 |
| Nc1ncc2c(n1)-c1c([nH]c3ccc(C#CC4CC4)cc13)CCCC2 | binding, competition with immobilised ligand | 1 µM | 97 |
| N[C@@H]1CCN(c2nccc(-c3cnn4ncccc34)n2)C1 | binding | 1 µM | 100 |
| N#Cc1ccc(Nc2ccc3[nH]c(=O)[nH]c3c2)c(Cl)c1 | cell-free assay, competition with immobilised ligand | 1 µM | 98 |
| C[C@@H]1CN(c2ccc3ncc(-c4ccc5[nH]nc(C6CC6)c5c4)n3n2)C[C@H](C)O1 | binding, competition with immobilised ligand | 0.5 µM | 100 |
| CCCCN(CCCC)C(=O)CN1C[C@H](c2cc(OC)c3c(c2)OCO3)[C@@H](C(=O)O)[C@@H]1CC(C)(C)CCC | cell-free assay, competition with immobilised ligand | 1 µM | 100 |
| COc1ncc2cc3ccccc3nc2c1C#N | cell-free assay, competition with immobilised ligand | 5 µM | 100 |
| Cc1nc(C2CCN(C(=O)c3ccc(OC(F)(F)F)cc3N)CC2)c2ncc(N3CCN(C)CC3)cc2n1 | cell-free assay, competition with immobilised ligand | 1 µM | 100 |
| CCN1CCN(Cc2ccc(C(=O)Nc3ccc(C)c(Oc4ccc5c(c4)CC(=O)N5)c3)cc2C(F)(F)F)CC1 | binding, competition with immobilised ligand | 1 µM | 100 |
| O=C(c1ccc(Nc2nccc(-c3cc4ccccc4s3)n2)cc1)N1CCC(N2CCCC2)CC1 | binding, competition with immobilised ligand | 1 µM | 100 |
| Cc1cnn2ncc(-c3ccnc(N(C)C)n3)c2c1 | binding | 1 µM | 100 |
| O=C(Nc1c[nH]nc1C(=O)NC1CCNCC1)c1cc(F)cc(F)c1 | binding, competition with immobilised ligand | 1 µM | 100 |
| CC(=O)c1c(NS(C)(=O)=O)c2cc(-c3ccc(Cl)cc3)c(-c3ccc(Cl)cc3Cl)nc2n(C)c1=O | cell-free assay, competition with immobilised ligand | 1 µM | 100 |
| CN(C)c1ncc(F)c(-c2cnn3ncccc23)n1 | binding | 1 µM | 87 |
